This note sets out measurements from ChEMBL document CHEMBL4118285, “Synthesis and antibacterial activity of novel ketolides with 11,12-quinoylalkyl side chains” (2018).

Converted amounts (≈) assume the structure as drawn.

What all share (type): functional
In experiment [1] the test system is Staphylococcus aureus. As to the kind of experiment: Antibacterial activity against methicillin-resistant Staphylococcus aureus ATCC 33591 by broth microdilution method. Put shortly: (§1)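 MIC values were determined by broth microdilution following Clinical and Laboratory Standards Institute (CLSI) recommendations.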
Experiment [2] relates to Staphylococcus epidermidis. Nature of the experiment: Antibacterial activity against methicillin-resistant Staphylococcus epidermidis 13-3 by broth microdilution method. Put shortly:
as §1

Experiment [3] relates to Staphylococcus epidermidis. As to the kind of experiment: Antibacterial activity against methicillin-sensitive Staphylococcus epidermidis ATCC 12228 by broth microdilution method. The method, boiled down:
(§2)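 MICs were determined by broth microdilution following CLSI recommendations, with clarithromycin and telithromycin run as reference antibiotics.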

For experiment [4], the system named is Staphylococcus aureus. As to the kind of experiment: Antibacterial activity against methicillin-sensitive Staphylococcus aureus ATCC 29213 by broth microdilution method. Put shortly:
as §2

In a further experiment the test system is Klebsiella pneumoniae. As to the kind of experiment: Antibacterial activity against extended spectrum beta-lactamases producing Klebsiella pneumoniae ATCC 700603 by broth microdilution method. Put shortly:
as §2

Experiment [5] concerns Moraxella catarrhalis. Nature of the experiment: Antibacterial activity against clarithromycin-resistant Moraxella catarrhalis 12-2 by broth microdilution method. The method, boiled down: as §1
The test system of experiment [6] is Streptococcus pyogenes. As to the kind of experiment: Antibacterial activity against […] Streptococcus pyogenes 12-8 by broth microdilution method. The method, boiled down: as §2
For another experiment, the system named is Escherichia coli. Nature of the experiment: Antibacterial activity against extended spectrum beta-lactamases non-producing Escherichia coli ATCC 25922 by broth microdilution method. The method, boiled down: as §2
Experiment [7] relates to Moraxella catarrhalis. As to the kind of experiment: Antibacterial activity against clarithromycin-sensitive Moraxella catarrhalis 12-1 by broth microdilution method. Put shortly: as §2
Experiment [8] deals with Streptococcus pyogenes. As to the kind of experiment: Antibacterial activity against methicillin-resistant Streptococcus pyogenes 12-1 by broth microdilution method. Put shortly: as §1
The subject of a further experiment is Pseudomonas aeruginosa. Nature of the experiment: Antibacterial activity against Pseudomonas aeruginosa ATCC 27853 by broth microdilution method. Put shortly: as §2
Experiment [9] concerns Haemophilus influenzae. As to the kind of experiment: Antibacterial activity against azithromycin-resistant Haemophilus influenzae 11Q373 by broth microdilution method. Put shortly: as §1
For experiment [10], the system named is Staphylococcus epidermidis. As to the kind of experiment: Antibacterial activity against methicillin-sensitive Staphylococcus epidermidis 11X315 by broth microdilution method. Put shortly: as §1
In experiment [11] the test system is Staphylococcus aureus. Nature of the experiment: Antibacterial activity against methicillin-resistant Staphylococcus aureus 11B117 by broth microdilution method. Put shortly: as §1
Experiment [12] deals with Streptococcus pyogenes. Nature of the experiment: Antibacterial activity against erythromycin-resistant Streptococcus pyogenes 11 N369 by broth microdilution method. The method, boiled down: as §1
The test system of experiment [13] is Staphylococcus aureus. Nature of the experiment: Antibacterial activity against methicillin-sensitive Staphylococcus aureus 11B122 by broth microdilution method. Put shortly: as §2
Experiment [14] deals with Haemophilus influenzae. As to the kind of experiment: Antibacterial activity against azithromycin-sensitive Haemophilus influenzae 11P042 by broth microdilution method. The method, boiled down:
as §2

Experiment [15] has as its system Streptococcus pneumoniae. As to the kind of experiment: Antibacterial activity against erythromycin-resistant Streptococcus pneumoniae 11 J011 by broth microdilution method. The method, boiled down: as §1
In experiment [16] the test system is Streptococcus pneumoniae. Nature of the experiment: Antibacterial activity against erythromycin-sensitive Streptococcus pneumoniae 11G364 by broth microdilution method. The method, boiled down: as §2
Experiment [17] relates to Streptococcus pyogenes. As to the kind of experiment: Antibacterial activity against erythromycin-sensitive Streptococcus pyogenes 11L264 by broth microdilution method. Put shortly: as §2
For experiment [18], the system named is Staphylococcus epidermidis. Nature of the experiment: Antibacterial activity against methicillin-resistant Staphylococcus epidermidis 11C176 by broth microdilution method. Put shortly: as §1

Regarding `CC[C@H]1OC(=O)[C@H](C)C(=O)[C@H](C)[C@@H](O[C@@H]2O[C@H](C)C[C@H](N(C)C)[C@H]2O)[C@](C)(OC)C[C@@H](C)C(=O)[C@H](C)[C@H]2N(CC/C=C/c3cncc4cc(OC)ccc34)C(=O)O[C@]12C`, the MIC was 64 µg/mL (≈ 77.7 µM) against Staphylococcus aureus [1]; 64 µg/mL (≈ 77.7 µM) in experiment [2]; 0.015 µg/mL (≈ 0.0182 µM) in experiment [3]; 0.06 µg/mL (≈ 0.0728 µM) in the experiment on Staphylococcus aureus [4]; more than 256 µg/mL in the experiment on Klebsiella pneumoniae; 8 µg/mL (≈ 9.71 µM) in the experiment on Moraxella catarrhalis [5]. Also, the MIC with Streptococcus pyogenes [6] worked out at 0.015 µg/mL (≈ 0.0182 µM); with Escherichia coli, 64 µg/mL (≈ 77.7 µM); against Moraxella catarrhalis [7], 0.015 µg/mL (≈ 0.0182 µM); in the experiment on Streptococcus pyogenes [8] it was 32 µg/mL (≈ 38.8 µM); in the experiment with Pseudomonas aeruginosa, 64 µg/mL (≈ 77.7 µM).

`CC[C@H]1OC(=O)[C@H](C)C(=O)[C@H](C)[C@@H](O[C@@H]2O[C@H](C)C[C@H](N(C)C)[C@H]2O)[C@](C)(OC)C[C@@H](C)C(=O)[C@H](C)[C@H]2N(CCCOc3cnc4ccccc4c3)C(=O)O[C@]12C`: the MIC is 8 µg/mL (≈ 10 µM) in the experiment on Haemophilus influenzae [9]; 0.062 µg/mL (≈ 0.0777 µM) in experiment [10]; more than 64 µg/mL against Staphylococcus aureus [11]; 1 µg/mL (≈ 1.25 µM) in the experiment on Streptococcus pyogenes [12]; 0.125 µg/mL (≈ 0.157 µM) in the experiment on Staphylococcus aureus [13]; 1 µg/mL (≈ 1.25 µM) against Haemophilus influenzae [14]. Besides, the MIC is 0.062 µg/mL (≈ 0.0777 µM) against Streptococcus pneumoniae [15], not above 0.004 µg/mL against Streptococcus pneumoniae [16], 0.008 µg/mL (≈ 0.01 µM) against Streptococcus pyogenes [17] and 0.25 µg/mL (≈ 0.313 µM) in [18].

With `CC[C@H]1OC(=O)[C@H](C)C(=O)[C@H](C)[C@@H](O[C@@H]2O[C@H](C)C[C@H](N(C)C)[C@H]2O)[C@](C)(OC)C[C@@H](C)C(=O)[C@H](C)[C@H]2N(CC/C=C/c3cncc4cc(OCc5ccccc5)ccc34)C(=O)O[C@]12C`, the MIC in the experiment on Staphylococcus aureus [1] was 8 µg/mL (≈ 8.89 µM); in experiment [2], 16 µg/mL (≈ 17.8 µM); in experiment [3], 1 µg/mL (≈ 1.11 µM); in the experiment on Staphylococcus aureus [4], 1 µg/mL (≈ 1.11 µM); with Klebsiella pneumoniae it was more than 256 µg/mL; in the experiment with Moraxella catarrhalis [5] it was 8 µg/mL (≈ 8.89 µM). Also, the MIC is 0.25 µg/mL (≈ 0.278 µM) with Streptococcus pyogenes [6]; more than 256 µg/mL with Escherichia coli; 0.5 µg/mL (≈ 0.555 µM) in the experiment on Moraxella catarrhalis [7]; 8 µg/mL (≈ 8.89 µM) against Streptococcus pyogenes [8]; more than 256 µg/mL in the experiment with Pseudomonas aeruginosa.

`CC[C@H]1OC(=O)[C@H](C)C(=O)[C@H](C)[C@@H](O[C@@H]2O[C@H](C)C[C@H](N(C)C)[C@H]2O)[C@](C)(OC)C[C@@H](C)C(=O)[C@H](C)[C@H]2N(CC/C=C/c3cncc4ccc(-c5ccccc5)cc34)C(=O)O[C@]12C`: the MIC against Staphylococcus aureus [1] is 4 µg/mL (≈ 4.6 µM); in experiment [2], 8 µg/mL (≈ 9.19 µM); in [3], 0.5 µg/mL (≈ 0.575 µM); against Staphylococcus aureus [4] it was 1 µg/mL (≈ 1.15 µM); in the experiment on Klebsiella pneumoniae, more than 256 µg/mL; in the experiment on Moraxella catarrhalis [5] it was 2 µg/mL (≈ 2.3 µM). The MIC was 0.125 µg/mL (≈ 0.144 µM) against Streptococcus pyogenes [6]; more than 256 µg/mL in the experiment on Escherichia coli; 0.125 µg/mL (≈ 0.144 µM) with Moraxella catarrhalis [7]; 8 µg/mL (≈ 9.19 µM) against Streptococcus pyogenes [8]; more than 256 µg/mL against Pseudomonas aeruginosa.

In the case of `CC[C@H]1OC(=O)[C@H](C)C(=O)[C@H](C)[C@@H](O[C@@H]2O[C@H](C)C[C@H](N(C)C)[C@H]2O)[C@](C)(OC)C[C@@H](C)C(=O)[C@H](C)[C@H]2N(CCCNc3cnc4ccccc4c3)C(=O)O[C@]12C`, the MIC in the experiment with Haemophilus influenzae [9] is 8 µg/mL (≈ 10 µM); in [10], 0.5 µg/mL (≈ 0.627 µM); against Staphylococcus aureus [11], more than 64 µg/mL; in the experiment on Streptococcus pyogenes [12], 64 µg/mL (≈ 80.3 µM); in the experiment on Staphylococcus aureus [13] it was 0.5 µg/mL (≈ 0.627 µM); in the experiment with Haemophilus influenzae [14] it was 8 µg/mL (≈ 10 µM). In addition, the MIC in the experiment on Streptococcus pneumoniae [15] is 0.5 µg/mL (≈ 0.627 µM); in the experiment on Streptococcus pneumoniae [16], 0.016 µg/mL (≈ 0.0201 µM); with Streptococcus pyogenes [17] it was 0.031 µg/mL (≈ 0.0389 µM); in experiment [18], 0.5 µg/mL (≈ 0.627 µM).

In the case of `CC[C@H]1OC(=O)[C@H](C)C(=O)[C@H](C)[C@@H](O[C@@H]2O[C@H](C)C[C@H](N(C)C)[C@H]2O)[C@](C)(OC)C[C@@H](C)C(=O)[C@H](C)[C@H]2N(CCCOc3ccc4cccnc4c3)C(=O)O[C@]12C`, the MIC against Staphylococcus aureus [1] is 256 µg/mL (≈ 321 µM); in experiment [2] it was more than 256 µg/mL; in experiment [3] it was 0.03 µg/mL (≈ 0.0376 µM); against Staphylococcus aureus [4] it was 0.015 µg/mL (≈ 0.0188 µM); against Klebsiella pneumoniae, 128 µg/mL (≈ 160 µM); in the experiment on Moraxella catarrhalis [5], 64 µg/mL (≈ 80.2 µM). In addition, the MIC with Streptococcus pyogenes [6] is 0.015 µg/mL (≈ 0.0188 µM); in the experiment on Escherichia coli, 16 µg/mL (≈ 20.1 µM); in the experiment with Moraxella catarrhalis [7] it was 0.015 µg/mL (≈ 0.0188 µM); against Streptococcus pyogenes [8], more than 256 µg/mL; in the experiment with Pseudomonas aeruginosa, 32 µg/mL (≈ 40.1 µM).

In the case of `CC[C@H]1OC(=O)[C@@](C)(F)C(=O)[C@H](C)[C@@H](O[C@@H]2O[C@H](C)C[C@H](N(C)C)[C@H]2O)[C@](C)(OC)C[C@@H](C)C(=O)[C@H](C)[C@H]2N(CCCOc3cnc4ccccc4c3)C(=O)O[C@]12C`, the MIC in the experiment on Staphylococcus aureus [1] stood at 64 µg/mL (≈ 78.4 µM); in [2] it was 128 µg/mL (≈ 157 µM); in experiment [3] it was 0.015 µg/mL (≈ 0.0184 µM); in the experiment with Staphylococcus aureus [4], 0.015 µg/mL (≈ 0.0184 µM); in the experiment with Klebsiella pneumoniae it was 32 µg/mL (≈ 39.2 µM); against Moraxella catarrhalis [5], 64 µg/mL (≈ 78.4 µM). Also, the MIC against Streptococcus pyogenes [6] was found to be 0.015 µg/mL (≈ 0.0184 µM); in the experiment on Escherichia coli it was 8 µg/mL (≈ 9.8 µM); against Moraxella catarrhalis [7], 0.015 µg/mL (≈ 0.0184 µM); against Streptococcus pyogenes [8] it was 64 µg/mL (≈ 78.4 µM); in the experiment on Pseudomonas aeruginosa it was 16 µg/mL (≈ 19.6 µM).
